An excerpt weighted towards active compounds, which were near 1.8% of everything screened.
APOBEC3G inh – APOBEC3G DNA deaminase inhibitors, primary screen, biochemical, fluorescence, single-stranded DNA substrate, uHTS | DNA dC->dU-editing enzyme APOBEC-3G (Homo sapiens), Q9HC16 | recombinant A3G, ssDNA deamination FAM/TAMRA fluorescence | inhibition, % at 20 µM | actives 0.28% (n = 330,000) | AID 493012, 2011;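 active = inhibition of at least 40% at 20 µM, with no more than 30% in the related APOBEC3A deaminase screen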
Target sequence (Q9HC16 whole entry, looked up): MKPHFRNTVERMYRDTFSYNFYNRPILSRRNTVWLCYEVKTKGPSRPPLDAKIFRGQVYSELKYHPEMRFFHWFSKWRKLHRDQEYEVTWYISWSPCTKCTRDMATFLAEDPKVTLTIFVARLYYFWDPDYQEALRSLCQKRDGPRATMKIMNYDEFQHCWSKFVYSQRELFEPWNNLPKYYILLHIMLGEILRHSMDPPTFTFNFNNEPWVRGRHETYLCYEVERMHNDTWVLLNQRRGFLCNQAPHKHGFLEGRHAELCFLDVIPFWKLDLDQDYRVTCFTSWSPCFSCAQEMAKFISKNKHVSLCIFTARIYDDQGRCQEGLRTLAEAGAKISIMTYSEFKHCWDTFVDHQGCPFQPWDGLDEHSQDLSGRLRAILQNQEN
TbMetRS inhib – T. brucei MetRS inhibitors, primary screen, biochemical, luminescence; methionyl-tRNA synthetase (Trypanosoma brucei brucei); inhibition, % at 11.9 µM; actives 0.4% (n = 360,000); purified T. brucei MetRS, ATP depletion, Kinase-Glo luminescence;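 active = inhibition above a per-plate cutoff of the control wells' mean inhibition plus 3 SD, cut at about 5.5% in these data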
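Test system – parasite MetRS enzyme · Reagent – substrates ATP, L-methionine and bulk Escherichia coli tRNA · Doses – 11.9 µM compound single dose, 0.9% DMSO · Times – 15 min enzyme-compound preincubation, 2 h reaction, 10 min detection, 25 °C · Signal – Kinase-Glo luminescence, ATP depletion format · Controls – DMSO-only wells as low control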
pCIP destab – p/CIP-EGFP fusion destabilizers, primary screen, fluorescence, F442A cells | Q05BA5 | 16 h | decrease of EGFP signal, % at 10 µM | actives 0.01% (n = 290,000) | AID 1984, 2009;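 active = EGFP signal decrease of at least 30% at 10 µM or well 3 SD below plate mean, unless failing retest; inactive = the rest, including hits failing retest or dose response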
A3A deaminase – APOBEC3A ssDNA deaminase inhibitors, primary screen, selectivity assay for APOBEC3G inhibitor project, biochemical, FAM/TAMRA oligo cleavage fluorescence; DNA dC->dU-editing enzyme APOBEC-3A (Homo sapiens), P31941; AID 493011, 2011; recombinant A3A, FAM/TAMRA ssDNA deamination fluorescence; inhibition, % at 20 µM; actives 0.41% (n = 330,000);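 active = at least 40% inhibition at 20 µM here, with at most 30% in a related deaminase screen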
PHOSPHO1 inh – PubChem AID 1565; recombinant PHOSPHO1, absorbance phosphatase assay; inhibition, % at 13.3 µM; actives 1.1% (n = 290,000); in the data active = inhibition above about 60%
TbMetRS confirm – T. brucei MetRS inhibitors, confirmation, biochemical, luminescence | shares compounds with TbMetRS inhib | actives 93% (n = 1,400) | inhibition, % at 11.9 µM | T. brucei MetRS enzyme, luminescence (ATP depletion); in the data active = inhibition above about 7%
Jurkat cytotox – Jurkat T cell cytotoxicity, cytotoxicity control for T. brucei MetRS inhibitor project, luminescence, high throughput. shares compounds with TbMetRS inhib. Jurkat cells viability, ATP luminescence. inhibition, % at 8.3 µM. actives 12% (n = 1,400). AID 624413, 2012; in the data active = inhibition above about 15%
TbMetRS FP orth – T. brucei MetRS inhibitors, orthogonal assay for T. brucei MetRS inhibitor project, biochemical, fluorescence polarization; inhibition, % at 11.9 µM; shares compounds with TbMetRS inhib; AID 651607, 2012; purified T. brucei MetRS; actives 44% (n = 1,400); in the data active = inhibition above about 17%
Numbers stand for hits; – = inactive; · = no result shown.

SMILES | APOBEC3G inh | TbMetRS inhib | pCIP destab | A3A deaminase | PHOSPHO1 inh | TbMetRS confirm | Jurkat cytotox | TbMetRS FP orth
O=C(NCc1nc2ccccc2[nH]1)c1cccc(S(=O)(=O)N2CCCC2)c1 | – | 7.9 | – | – | – | 19 | – | –
O=C(Cn1c(NCCO)nc2ccccc21)Nc1cccc(S(=O)(=O)N2CCCC2)c1 | – | 11 | · | – | · | 48 | – | –
O=C(CSc1ncnc2nc[nH]c12)c1ccc(Cl)cc1 | – | – | – | – | – | · | · | ·
O=C(O)c1ccc(CSc2nnc(COc3ccc(Cl)cc3Cl)o2)cc1 | – | 47.6 | – | – | – | 59.9 | – | 35.2
Clc1cccc(CNc2nc(-c3cccnc3)nc3ccccc23)c1 | – | 18.0 | – | – | – | 39.8 | – | 28.4
COc1ccc(S(=O)(=O)Nc2nnc(CC(C)(C)C)s2)cc1 | – | – | – | – | – | · | · | ·
Cc1ccc(CN(C)C(=O)CCNS(=O)(=O)c2ccccc2)o1 | – | – | · | – | · | · | · | ·
O=C(C1=C[C@@H](c2ccc(Br)cc2)C[C@@H](OCCCCO)O1)N1CCN(Cc2ccc3c(c2)OCO3)CC1 | – | 9.0 | – | – | – | 31 | – | –
O=c1c2cc(Br)ccc2[nH]c(=S)n1Cc1ccccn1 | – | 10.3 | – | – | – | 21.1 | – | –
CCn1c(-c2csc(-c3ccccc3)n2)n[nH]c1=S | – | – | – | – | – | · | · | ·
CCn1c(SCC(=O)Nc2nc(-c3ccccc3)cs2)nnc1-c1ccccc1 | – | – | – | – | – | · | · | ·
O=C1CC2(CCN(C(=O)C(=O)c3c[nH]c4ccccc34)CC2)Oc2ccccc21 | – | 20.0 | – | – | – | 33.5 | – | 17.9
COc1ccccc1CN1CC(C(=O)N(C)CCc2ccccn2)CCC1=O (stereo not given) | · | – | · | · | · | · | · | ·
CCOC(=O)Cc1nnc(NC(=O)Nc2ccccc2)s1 | – | 15.8 | – | – | – | 23.0 | – | –
O=C(OCC(=O)c1c[nH]c2ccccc12)c1ccc([N+](=O)[O-])s1 | – | 10.4 | – | – | – | 22.6 | – | –
O=C(O)c1cccc(O)c1O | – | – | · | – | · | · | · | ·
O=C(C1=C[C@@H](c2csc3ccccc23)C[C@@H](OCCCCO)O1)N1CCN(Cc2ccc3c(c2)OCO3)CC1 | – | 12 | – | – | – | 48 | – | 27
COc1ccc(/C=C2\SC(=Nc3ccccc3)NC2=O)cc1 | – | · | – | – | – | · | · | ·
CCOc1ccccc1NS(=O)(=O)c1c(C)[nH]c(C)c1C(=O)N1CCCCC1 | – | 35 | – | – | – | 57 | – | 27
COc1ccc(/C=N/NC(=O)c2ccccc2O)cc1Cn1cc([N+](=O)[O-])cn1 | – | – | – | – | – | · | · | ·
CCCCNC(=S)N(CCN(CC)CC)Cc1cc2cc3c(cc2[nH]c1=O)OCO3 | – | 8.8 | – | – | – | 16.2 | – | –
O=C(CSc1nnc2ccc(-c3ccc(Br)cc3)nn12)NCC1CCCO1 (stereo not given) | – | 8.0 | · | – | · | 32.8 | – | –
COc1ccc(NC(=O)N(Cc2cc3cc(C)ccc3[nH]c2=O)CC2CCCO2)cc1 (stereo not given) | – | 11.6 | – | – | – | 48.9 | – | 17.5
Cc1ccc(CSCc2nc3ccccc3[nH]2)cc1 | · | – | – | · | – | · | · | ·
CSC[C@H]1CN(Cc2ccccc2)C(=O)[C@@H]1CC(=O)Nc1ccc(Br)cc1 | · | 17.0 | · | · | · | 30.4 | – | –
